The values below come from ChEMBL document CHEMBL1144531, “Novel selective inhibitors of neutral endopeptidase for the treatment of female sexual arousal disorder” (Bioorg Med Chem, 2007).

Series [1] can be described thus: Inhibition of dog kidney cortex NEP at pH 7. The arrangement: species or system Canis lupus familiaris.
For another series, the species on record is Sus scrofa. The series is described as follows: Inhibition of pig ACE. In outline:
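Porcine ACE; same format as the NEP assay. Substrate o-aminobenzoyl-Gly-Gly-p-nitro-Phe-Pro-OH, 10 µM final, in 50 mM Tris-Cl pH 7.4 (37 °C) with 300 mM NaCl. Stopped with 2 mM EDTA; fluorescence read-out. IC50 from dilution series.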

For series [2], the target named is T1, Endothelin-converting enzyme 1 (Homo sapiens) (UniProt P42892).
T1 sequence (whole entry): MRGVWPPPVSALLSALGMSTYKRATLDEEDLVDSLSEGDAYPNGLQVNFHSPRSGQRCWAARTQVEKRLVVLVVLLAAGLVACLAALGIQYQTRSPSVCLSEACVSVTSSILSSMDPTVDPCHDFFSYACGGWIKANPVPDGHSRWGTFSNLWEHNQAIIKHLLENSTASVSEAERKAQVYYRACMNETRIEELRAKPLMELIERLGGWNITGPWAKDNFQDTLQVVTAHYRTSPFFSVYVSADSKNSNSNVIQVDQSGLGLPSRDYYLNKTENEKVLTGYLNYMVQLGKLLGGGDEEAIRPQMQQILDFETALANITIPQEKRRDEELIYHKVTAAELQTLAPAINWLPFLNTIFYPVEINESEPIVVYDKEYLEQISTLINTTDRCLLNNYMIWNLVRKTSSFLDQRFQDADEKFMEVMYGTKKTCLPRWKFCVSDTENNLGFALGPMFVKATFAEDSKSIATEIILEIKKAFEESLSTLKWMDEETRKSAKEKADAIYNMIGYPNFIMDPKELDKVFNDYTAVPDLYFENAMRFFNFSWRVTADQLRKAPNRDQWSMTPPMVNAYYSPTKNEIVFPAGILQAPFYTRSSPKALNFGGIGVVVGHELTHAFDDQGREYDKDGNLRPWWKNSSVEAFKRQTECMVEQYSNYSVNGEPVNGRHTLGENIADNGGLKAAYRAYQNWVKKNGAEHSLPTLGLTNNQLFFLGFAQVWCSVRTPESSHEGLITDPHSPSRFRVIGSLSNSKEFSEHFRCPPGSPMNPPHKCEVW
Nature of the series: Inhibition of human ECE1. Summed up: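 Human ECE-1, run like the ACE assay (50 mM Tris-Cl pH 7.4, 300 mM NaCl, EDTA stop), with Big ET-1 as substrate. IC50 from dilution series.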

Series [3] can be described thus: Distribution coefficient, log D in n-octanol and phosphate buffer at pH 7.4. Type of series: physicochemical.
Series [4] in a line: Metabolic stability in human liver microsomes at 1 uM. The class given is ADME, Microsome. Summed up: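 Human liver microsomes, 1 µM compound with 0.5 µM CYP. Reported as first-order compound disappearance half-life.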
(Microsomes from liver hold many membrane-bound enzymes, among them those of drug oxidation.)

Series [5] is described as follows: Permeability from apical to basolateral side of the Caco-2 cell membrane at pH 7.4. The class given is ADME, cell-based. Particulars: human, Caco-2, pH 7.4. Summed up:
(§1)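 Caco-2 monolayers; apparent permeability (Papp) measured with pH 7.4 in both apical and basolateral chambers.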
For orientation: Caco-2 monolayers are a common model of the intestinal barrier.

The nature of series [6]: Permeability from basolateral to apical side of the Caco-2 cell membrane at pH 7.4. Particulars: human, Caco-2, pH 7.4. The class given is ADME, cell-based. In outline: as §1
Series [7] is described as follows: Inhibition of dog kidney cortex NEP at pH 7.4. The arrangement: species or system Canis lupus familiaris.
Series [8] in a line: Clearance in rat at 1 mg/kg, iv and 1 mg/kg, po. Type of series: ADME, organism-based. The following applies: in vivo. In outline: (§2)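 Male CD rats, jugular vein cannulated under general anaesthesia; dosed 1 mg/kg iv (tail vein) and po (gavage). Serial 0.2 ml blood samples taken from the cannula into heparin, centrifuged to plasma, stabilised with 0.01 parts 85% phosphoric acid, frozen. Plasma levels measured by LC–MS–MS after C18 solid-phase extraction, with internal standard.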

Series [9] in a line: Volume of distribution in rat at 1 mg/kg, iv and 1 mg/kg, po. The class given is ADME, organism-based. The following applies: in vivo, read-out: Vdss. Summed up:
as §2

Series [10] can be described thus: Half life in rat at 1 mg/kg, iv and 1 mg/kg, po. Type of series: ADME, organism-based. Particulars: in vivo. In outline: as §2
The nature of series [11]: Fraction unbound ligand in rat at 1 mg/kg, iv and 1 mg/kg, po. Type of series: ADME, organism-based. Particulars: in vivo. In outline: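 Fraction unbound in rat plasma measured at 1 µg/ml by equilibrium dialysis against isotonic Krebs–Ringer bicarbonate buffer, pH 7.4.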
Series [12] in a line: Oral bioavailability in rat at 1 mg/kg, iv and 1 mg/kg, po. Type of series: ADME, organism-based. Particulars: in vivo. In outline:
as §2

Series [13] can be described thus: Tmax in rat at 1 mg/kg, iv and 1 mg/kg, po. The class given is ADME, organism-based. The following applies: in vivo. Summed up:
as §2

A further series is filed under the species Homo sapiens. The series is described as follows: Protein binding in human plasma at 1 ug/ml by equilibrium dialysis. The following applies: read-out: PPB (converted). A general note: In equilibrium dialysis free small molecules cross a membrane that holds back macromolecules.
In series [14] the target is T2, Neprilysin (Rattus norvegicus, UniProt P07861).
T2 sequence (P07861 whole entry): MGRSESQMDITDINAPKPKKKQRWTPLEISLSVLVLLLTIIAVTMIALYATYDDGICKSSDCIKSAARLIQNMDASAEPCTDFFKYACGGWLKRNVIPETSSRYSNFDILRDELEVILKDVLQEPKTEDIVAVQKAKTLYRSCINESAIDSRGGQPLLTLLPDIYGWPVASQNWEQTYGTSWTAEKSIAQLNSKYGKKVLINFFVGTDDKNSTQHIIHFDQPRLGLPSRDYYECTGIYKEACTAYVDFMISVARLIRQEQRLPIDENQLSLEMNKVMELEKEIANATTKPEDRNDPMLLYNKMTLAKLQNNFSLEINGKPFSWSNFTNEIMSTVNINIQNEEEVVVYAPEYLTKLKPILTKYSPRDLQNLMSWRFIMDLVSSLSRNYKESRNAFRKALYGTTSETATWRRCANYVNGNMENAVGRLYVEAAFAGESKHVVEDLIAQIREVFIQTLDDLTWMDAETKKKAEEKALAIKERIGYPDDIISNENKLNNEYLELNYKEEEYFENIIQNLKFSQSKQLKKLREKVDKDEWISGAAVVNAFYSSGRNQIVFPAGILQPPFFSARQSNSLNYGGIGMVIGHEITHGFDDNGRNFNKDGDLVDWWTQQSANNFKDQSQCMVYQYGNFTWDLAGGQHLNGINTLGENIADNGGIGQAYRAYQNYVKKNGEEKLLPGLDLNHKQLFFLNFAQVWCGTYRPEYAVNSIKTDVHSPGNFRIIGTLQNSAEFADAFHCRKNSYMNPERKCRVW
The series is described as follows: Inhibition of rat NEP. In outline:
(§3)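 Fluorogenic assay with Abz-D-Arg-Arg-Leu-EDDnp as substrate (solution at 50 µM before mixing). Inhibitor is pre-mixed with substrate, and enzyme is added, diluted so that conversion stays at or below ~10% in 1 h. Incubation runs 1 h at 37 °C with shaking in Tris–Cl, then is stopped with phosphoramidon. Read-out is Ex320/Em420. Each IC50 uses a 10-point half-log series in duplicate.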

The target in series [15] is T3, Neprilysin (Oryctolagus cuniculus, UniProt P08049).
T3 sequence (P08049 whole entry): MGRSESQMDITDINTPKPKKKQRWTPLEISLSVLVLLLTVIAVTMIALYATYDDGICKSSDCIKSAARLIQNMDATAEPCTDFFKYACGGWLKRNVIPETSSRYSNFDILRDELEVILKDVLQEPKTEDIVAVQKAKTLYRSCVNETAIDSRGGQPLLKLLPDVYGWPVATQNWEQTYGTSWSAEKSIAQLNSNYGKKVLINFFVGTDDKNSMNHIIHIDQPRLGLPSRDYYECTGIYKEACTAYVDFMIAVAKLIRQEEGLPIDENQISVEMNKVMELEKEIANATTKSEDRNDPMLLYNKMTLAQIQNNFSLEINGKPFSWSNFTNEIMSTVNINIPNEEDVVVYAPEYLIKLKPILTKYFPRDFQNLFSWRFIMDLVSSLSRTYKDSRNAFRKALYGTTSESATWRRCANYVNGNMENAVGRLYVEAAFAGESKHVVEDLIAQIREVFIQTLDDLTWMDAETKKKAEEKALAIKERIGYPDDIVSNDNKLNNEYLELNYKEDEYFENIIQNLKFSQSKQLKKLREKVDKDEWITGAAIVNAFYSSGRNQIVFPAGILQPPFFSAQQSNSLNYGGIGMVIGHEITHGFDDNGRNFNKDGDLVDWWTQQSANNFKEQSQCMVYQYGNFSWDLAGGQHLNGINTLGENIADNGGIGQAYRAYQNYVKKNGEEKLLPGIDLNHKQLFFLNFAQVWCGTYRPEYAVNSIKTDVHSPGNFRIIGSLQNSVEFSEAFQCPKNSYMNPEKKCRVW
Nature of the series: Inhibition of rabbit NEP. In outline: as §3

Consider `COCC[C@H](CC1(C(=O)NC2(CO)Cc3ccccc3C2)CCCC1)C(=O)O`, for which the IC50 (as a rule, the point on the concentration scale where inhibition reaches its midpoint) in series [1] was 5.4 nM; in series [7], 14.2 nM. Besides, the Activity (in the series filed under Sus scrofa; in series [2]) was > 3 µM throughout. The logD (as a rule, lipophilicity at a set pH, counting ionised and neutral species) in [3] is -0.2. Moreover, the half-life (commonly the time needed for the level to fall by half in the phase considered) at 1 µM in series [4] is > 2 h. In addition, the Papp A→B (in general, the apparent permeability from the apical to the basolateral side of a cell layer) in [5] was 1 ×10⁻⁶ cm/s. In addition, the Papp B→A (commonly how fast a substance crosses the layer from the basolateral side) in [6] was found to be 2.5 ×10⁻⁶ cm/s. This compound also yielded a clearance in [8] of 18 mL/min/kg. In addition, the Vd in series [9] worked out at 7.5 L/kg. The same compound had a half-life in [10] of 4.8 h. This compound showed a fraction unbound in series [11] of 0.088. In [12], the bioavailability came to 109%. For the same compound, the time to peak (Tmax) (as a rule, the time at which the peak concentration occurs) in series [13] was < 1 h. For the same compound, the fraction unbound at 1 ug/ml in the series filed under Homo sapiens is 0.228.

Turning to `COCC[C@H](CC1(C(=O)NCCCc2ccc(Cl)cc2)CCCC1)C(=O)O`, the IC50 stood at 0.9 nM in series [1], 0.6 nM against Neprilysin [14], 0.8 nM against Neprilysin [15] and 3.8 nM in series [7]. Further, the Activity (in the series filed under Sus scrofa; in series [2]) was > 3 µM in each case. In [3], this compound gave a logD of 1. Further, the half-life at 1 µM in series [4] was > 2 h. Also, in series [5], the Papp A→B worked out at 12 ×10⁻⁶ cm/s. In series [6], this compound registered a Papp B→A of 14 ×10⁻⁶ cm/s. This compound had a clearance in series [8] of 3.5 mL/min/kg. For the same compound, the Vd in series [9] was found to be 0.6 L/kg. The half-life in series [10] was 1.9 h. The fraction unbound in series [11] was determined as 0.083. In addition, the bioavailability in series [12] worked out at 70%.
